In ChEMBL document CHEMBL1121696, “Antimicrobial 3-methyleneflavanones” (1981):
Values after ≈ are worked out from the molar mass of the structure shown.

Columns and labels:
Trichophyton benhamiae [1] = assay: Compound was tested for the antimicrobial activity against Trichophyton mentagrophytes (ATCC 4807); Range is 6.2-25; format: functional, Arthroderma benhamiae
In short: (§1)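 Spores came from Eugon agar slants grown 1 week at 32 °C, suspended at 10⁶/mL in Eugon broth or saline, and applied by Steers replicator. The lowest inhibitory concentration was read after 48-72 h at 32 °C.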

Staphylococcus aureus [2] = assay: Compound was tested for the antimicrobial activity against Staphylococcus aureus (ATCC 6538, NRRL B2747); Range is 50-100; format: functional
In short: (§2)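 Agar dilution MIC. Stocks and twofold serial dilutions in DMF or 50% aqueous DMF were mixed 1:100 into molten Eugon agar, giving final 100, 50, 25, 12.5, 6.2, 3.1 mcg/mL (further dilutions sometimes) and ≤1% DMF. Inocula came from 24 h Eugon agar slants at 32 °C, suspended at 10⁶ cells/mL and applied with a Steers replicator. MIC (lowest concentration inhibiting growth) was read after 24 h at 32 °C.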

Enterococcus faecalis [3] = assay: Antimicrobial activity against Streptococcus faecalis (ATCC 10541); format: functional; in short: as §2
Aspergillus niger = assay: Antimicrobial activity against Aspergillus niger (ATCC 16404); format: functional; in short: as §1
Candida albicans [4] = assay: Antimicrobial activity against Candida albicans (ATCC 10231, NRRL Y-477); format: functional; in short: as §2
Trichophyton benhamiae [5] = assay: Compound was tested for the antimicrobial activity against Trichophyton mentagrophytes (ATCC 4807); Range is 50 to >100; format: functional, Arthroderma benhamiae; in short: as §1
Candida albicans [6] = assay: Compound was tested for the antimicrobial activity against Candida albicans (ATCC 10231, NRRL Y-477); Range is 25 to >100; format: functional; in short: as §2
Staphylococcus aureus [7] = assay: Antimicrobial activity against Staphylococcus aureus (ATCC 6538, NRRL B2747); Range is <3.1-6.2; format: functional; in short: as §2
Trichophyton benhamiae [8] = assay: Compound was tested for the antimicrobial activity against Trichophyton mentagrophytes (ATCC 4807); Range is 6.2-12.5; format: functional, Arthroderma benhamiae; in short: as §1
Candida albicans [9] = assay: Compound was tested for the antimicrobial activity against Candida albicans (ATCC 10231, NRRL Y-477); Range is 50 to >100; format: functional; in short: as §2
Trichophyton benhamiae [10] = assay: Compound was tested for the antimicrobial activity against Trichophyton mentagrophytes (ATCC 4807); Range is 12.5-25; format: functional, Arthroderma benhamiae; in short: as §1
Staphylococcus aureus [11] = assay: Antimicrobial activity against Staphylococcus aureus (ATCC 6538, NRRL B2747); format: functional; in short: as §2
Trichophyton benhamiae [12] = assay: Antimicrobial activity against Trichophyton mentagrophytes (ATCC 4807); format: functional, Arthroderma benhamiae; in short: as §1
Enterococcus faecalis [13] = assay: Compound was tested for the antimicrobial activity against Streptococcus faecalis (ATCC 10541); Range is 25-50; format: functional; in short: as §2
Candida albicans [14] = assay: Compound was tested for the antimicrobial activity against Candida albicans (ATCC 10231, NRRL Y-477); Range is 25-50; format: functional; in short: as §2
[15] = tested on: Staphylococcus epidermidis; assay: Compound was tested for its antimicrobial activity against Staphylococcus epidermidis (ATCC 12228); format: functional; in short: as §2
[16] = Compound was tested for its antimicrobial activity against Sarcina subflava (ATCC 7468); format: functional; in short: as §2
Staphylococcus aureus [17] = assay: Compound was tested for its antimicrobial activity against Staphylococcus aureus (9-195); format: functional; in short: as §2
[18] = tested on: Clostridium acetobutylicum; assay: Compound was tested for its antimicrobial activity against Clostridium acetobutylicum (ATCC 824); format: functional
In short: (§3)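 Anaerobic bacteria were grown 72 h at 32 °C in fluid thioglycollate medium and used undiluted to inoculate, by Steers replicator, Eugon agar containing serial twofold compound dilutions made in DMF or 50% aqueous DMF (final 100 to 3.1 mcg/mL, ≤1% DMF). MIC was read after 72 h of anaerobic incubation (Gas-Pak jar) at 37 °C.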

Staphylococcus aureus [19] = assay: Compound was tested for its antimicrobial activity against Staphylococcus aureus (9-267); format: functional; in short: as §2
Cutibacterium acnes = assay: Compound was tested for its antimicrobial activity against Propionibacterium acnes (ATCC 6919); format: functional; in short: as §3
Staphylococcus aureus [20] = assay: Compound was tested for its antimicrobial activity against Staphylococcus aureus (NRRL B2747); format: functional; in short: as §2
Enterococcus = assay: Compound was tested for its antimicrobial activity against Enterococcus (9-25)
Bacillus subtilis = assay: Compound was tested for its antimicrobial activity against Bacillus subtilis (ATCC 6633); format: functional; in short: as §2
Staphylococcus aureus [21] = assay: Compound was tested for its antimicrobial activity against Staphylococcus aureus (ATCC 6538); format: functional; in short: as §2
Staphylococcus aureus [22] = assay: Compound was tested for its antimicrobial activity against Staphylococcus aureus (ATCC 151); format: functional; in short: as §2
Enterococcus faecalis [23] = assay: Compound was tested for its antimicrobial activity against Streptococcus faecalis (ATCC 10541); format: functional; in short: as §2
Candida albicans [24] = assay: Compound was tested for the antimicrobial activity against Candida albicans (ATCC 10231, NRRL Y-477); Range is 100 to >100; format: functional; in short: as §2
Trichophyton benhamiae [25] = assay: Compound was tested for the antimicrobial activity against Trichophyton mentagrophytes (ATCC 4807); Range is <3.1-25; format: functional, Arthroderma benhamiae; in short: as §1
Trichophyton benhamiae [26] = assay: Compound was tested for the antimicrobial activity against Trichophyton mentagrophytes (ATCC 4807); Range is 12.5-50; format: functional, Arthroderma benhamiae; in short: as §1
Trichophyton benhamiae [27] = assay: Compound was tested for the antimicrobial activity against Trichophyton mentagrophytes (ATCC 4807); Range is <3.1-6.2; format: functional, Arthroderma benhamiae; in short: as §1

Q: With C=C1C(=O)c2ccccc2OC1c1ccc(C#N)cc1 (configuration not stated) as the compound, how does the MIC (Trichophyton benhamiae [1]) read?
A: Its MIC is 6.2 µg/mL (≈ 23.7 µM).

Q: Which MIC (Staphylococcus aureus [2]) does the source give for C=C1C(=O)c2ccccc2SC1c1ccccc1 (configuration not stated) here?
A: Its MIC is 50 µg/mL (≈ 198 µM).

Q: And the MIC (Enterococcus faecalis [3])?
A: The MIC was > 100 µg/mL.

Q: What about the MIC (Aspergillus niger) of the same compound?
A: Its MIC is > 100 µg/mL.

Q: And the MIC (Candida albicans [4])?
A: Its MIC is > 100 µg/mL.

Q: And the MIC (Trichophyton benhamiae [5])?
A: Its MIC is > 50 µg/mL.

Q: Which results are given for C=C1C(=O)c2ccc(OC)cc2OC1c1ccc(Cl)cc1 (configuration not stated)?
A: MIC (Candida albicans [6]): > 25 µg/mL; MIC (Staphylococcus aureus [7]): < 3.1 µg/mL; MIC (Trichophyton benhamiae [8]): 6.2 µg/mL (≈ 20.6 µM)

Q: Which MIC (Candida albicans [9]) does the source give for C=C1C(=O)c2ccccc2OC1c1ccc(OC)cc1 (configuration not stated) here?
A: The MIC was > 50 µg/mL.

Q: And the MIC (Trichophyton benhamiae [10])?
A: The MIC was 12.5 µg/mL (≈ 46.9 µM).

Q: What does the source list for C=C(CC)C(=O)c1ccc(OCC(=O)O)c(Cl)c1Cl [ETHACRYNIC ACID]?
A: MIC (Staphylococcus aureus [11]): > 100 µg/mL; MIC (Enterococcus faecalis [3]): > 100 µg/mL; MIC (Aspergillus niger): > 100 µg/mL; MIC (Candida albicans [4]): > 100 µg/mL; MIC (Trichophyton benhamiae [12]): > 100 µg/mL

Q: Which MIC (Enterococcus faecalis [13]) does the source give for C=C1C(=O)c2ccccc2OC1c1ccc(Cl)cc1Cl (configuration not stated) here?
A: Its MIC is 25 µg/mL (≈ 81.9 µM).

Q: And the MIC (Trichophyton benhamiae [1])?
A: Its MIC is 6.2 µg/mL (≈ 20.3 µM).

Q: What does the source list for C=C1C(=O)c2ccccc2OC1c1ccc(C(C)(C)C)cc1 (configuration not stated)?
A: MIC (Enterococcus faecalis [13]): 25 µg/mL (≈ 85.5 µM); MIC (Candida albicans [9]): > 50 µg/mL; MIC (Trichophyton benhamiae [10]): 12.5 µg/mL (≈ 42.8 µM); MIC (Staphylococcus aureus [7]): < 3.1 µg/mL

Q: What does the source list for C=C1COc2ccccc2C1=O?
A: MIC (Staphylococcus aureus [11]): 50 µg/mL (≈ 312 µM); MIC (Enterococcus faecalis [3]): 100 µg/mL (≈ 624 µM); MIC (Aspergillus niger): 100 µg/mL (≈ 624 µM); MIC (Candida albicans [14]): 25 µg/mL (≈ 156 µM); MIC (Trichophyton benhamiae [8]): 6.2 µg/mL (≈ 38.7 µM)

Q: Which MIC [15] does the source give for Oc1c(I)cc(Cl)c2cccnc12 [CLIOQUINOL] here?
A: The MIC was 12.5 µg/mL (≈ 40.9 µM).

Q: What about the MIC [16] of the same compound?
A: Its MIC is 3.1 µg/mL (≈ 10.1 µM).

Q: And the MIC (Staphylococcus aureus [17])?
A: The MIC was 12.5 µg/mL (≈ 40.9 µM).

Q: What about the MIC [18] of the same compound?
A: The MIC was < 6.2 µg/mL.

Q: What about the MIC (Staphylococcus aureus [19]) of the same compound?
A: Its MIC is 12.5 µg/mL (≈ 40.9 µM).

Q: What about the MIC (Cutibacterium acnes) of the same compound?
A: The MIC was 25 µg/mL (≈ 81.8 µM).

Q: And the MIC (Staphylococcus aureus [20])?
A: The MIC was 12.5 µg/mL (≈ 40.9 µM).

Q: And the MIC (Enterococcus)?
A: The MIC was 25 µg/mL (≈ 81.8 µM).

Q: What about the MIC (Bacillus subtilis) of the same compound?
A: The MIC was 6.2 µg/mL (≈ 20.3 µM).

Q: What about the MIC (Staphylococcus aureus [21]) of the same compound?
A: The MIC was 12.5 µg/mL (≈ 40.9 µM).

Q: What about the MIC (Staphylococcus aureus [22]) of the same compound?
A: Its MIC is 3.1 µg/mL (≈ 10.1 µM).

Q: And the MIC (Enterococcus faecalis [23])?
A: Its MIC is 12.5 µg/mL (≈ 40.9 µM).

Q: With C=C1C(=O)c2ccccc2OC1(c1ccccc1)c1ccncc1 (configuration not stated) as the compound, how does the MIC (Candida albicans [24]) read?
A: The MIC was > 100 µg/mL.

Q: What about the MIC (Trichophyton benhamiae [10]) of the same compound?
A: The MIC was 12.5 µg/mL (≈ 39.9 µM).

Q: What does the source list for C=C1C(=O)c2ccccc2OC1c1ccc(Cl)cc1 (configuration not stated)?
A: MIC (Staphylococcus aureus [11]): < 3.1 µg/mL; MIC (Trichophyton benhamiae [25]): < 3.1 µg/mL

Q: Which MIC (Trichophyton benhamiae [1]) does the source give for C=C1C(=O)c2ccccc2OC1(c1ccccc1)c1cccs1 (configuration not stated) here?
A: Its MIC is 6.2 µg/mL (≈ 19.5 µM).

Q: Which MIC (Candida albicans [24]) does the source give for C=C1C(=O)c2cc(Br)ccc2OC1c1ccc(Br)cc1 (configuration not stated) here?
A: The MIC was > 100 µg/mL.

Q: What about the MIC (Trichophyton benhamiae [26]) of the same compound?
A: Its MIC is 12.5 µg/mL (≈ 31.7 µM).

Q: With C=C1C(=O)c2ccccc2OC1c1ccc(C)cc1 (configuration not stated) as the compound, how does the MIC (Trichophyton benhamiae [27]) read?
A: The MIC was < 3.1 µg/mL.
